In ChEMBL document CHEMBL1138620, “Synthesis and antiproliferative evaluation of pyrazolo[1,5-a]-1,3,5-triazine myoseverin derivatives” (Bioorg Med Chem, 2009):
pIC50: −log10 of the molar value. Activity calls are given as the source filed them. The calls are words filed in the database; no cut-off is given here.

Legend:
SW480 [1] = assay: Cell cycle arrest in human SW480 cells assessed as accumulation at S phase at 30 uM after 24 hrs by flow cytometry; assay type: functional
Procedure, shortened: (§1)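 Colorectal lines were cultured in D-MEM with 10% FCS and treated at 30 µM for 24 h. Cells (10^6/mL) were resuspended in propidium iodide solution, held at 4 °C overnight and analysed by flow cytometry for DNA content. Values are means of three experiments ± SD.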

HeLa [2] = assay: Antimitotic activity in human HeLa cells expressing GFP-tubulin assessed as increase in aberration of mitotic spindle after 24 hrs by fluorescence microscopy; assay type: functional, cell-based; settings: in the assay text read “6 hrs” for “24 hrs”
Procedure, shortened: (§2)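 HeLa cells were grown in DMEM with 10% FBS at 37 °C in 5% CO2 and left to adhere for at least 36 h on poly-D-lysine-coated coverslips. Drugs were diluted in medium from 50 mM DMSO stocks. Cells were fixed with 1% paraformaldehyde then cold methanol and stained with anti-β-tubulin plus a FITC secondary, with propidium iodide counterstain. Aberrant spindles were scored as a percentage of total spindles counted.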

SW48 [3] = assay: Cell cycle arrest in human SW48 cells assessed as accumulation at G1 phase at 30 uM after 24 hrs by flow cytometry; assay type: functional; procedure, shortened: as §1
CCRF-CEM = assay: Cytotoxicity against human CEM cells after 72 hrs by MTT assay; assay type: functional, cell-based
Procedure, shortened: (§3)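 Cells (5 × 10^3/well) were seeded and incubated 24 h before drug addition, then exposed for 72 h. MTT was added (5 mg/mL stock) and growth was taken as absorbance relative to untreated wells. IC50 is the dose giving 50% growth inhibition. Three experiments were run, each in triplicate. Media: D-MEM with 10% FCS for MCF-7, HCT116, SW48 and SW480; RPMI1640 with 10% FCS for Mes-sa and CEM.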

SW48 [4] = assay: Cytotoxicity against human SW48 cells after 72 hrs by MTT assay; assay type: functional, cell-based; settings: SW48, 72 h; procedure, shortened: as §3
SW480 [5] = assay: Cell cycle arrest in human SW480 cells assessed as accumulation at G2/M phase at 30 uM after 24 hrs by flow cytometry; assay type: functional; procedure, shortened: as §1
[6] = Inhibition of tubulin polymerization in bovine brain; parameters: species or system Bos taurus
Procedure, shortened: (§4)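 Purified bovine brain tubulin (29 µM) was added to PEM buffer (100 mM PIPES, 1 mM MgCl2, 1 mM EGTA) with increasing inhibitor concentrations, up to 100 µM, in DMSO at equal DMSO levels. Polymerization was followed by absorbance at 340 nm for at least 1 h at 37 °C, and IC50 was taken from concentration–response plots.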

HCT-116 [7] = assay: Cell cycle arrest in human HCT116 cells assessed as accumulation at G2/M phase at 30 uM after 24 hrs by flow cytometry; assay type: functional; procedure, shortened: as §1
HeLa [8] = assay: Antimitotic activity in human HeLa cells expressing GFP-tubulin assessed as block of G2/M phase after 24 hrs by flow cytometry; assay type: functional, cell-based
Procedure, shortened: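 HeLa cells were exposed to increasing inhibitor concentrations for 24 h. The percentage of G2/M cells was determined by flow cytometry, with nocodazole as the reference mitotic inhibitor.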

HCT-116 [9] = assay: Cell cycle arrest in human HCT116 cells assessed as accumulation at G1 phase at 30 uM after 24 hrs by flow cytometry; assay type: functional; procedure, shortened: as §1
SW480 [10] = assay: Cell cycle arrest in human SW480 cells assessed as accumulation at G1 phase at 30 uM after 24 hrs by flow cytometry; assay type: functional; procedure, shortened: as §1
SW480 [11] = assay: Cytotoxicity against human SW480 cells after 72 hrs by MTT assay; assay type: functional, cell-based; settings: SW480, 72 h; procedure, shortened: as §3
HeLa [12] = assay: Antimitotic activity in human HeLa cells expressing GFP-tubulin assessed as induction of mitotic deffects by flow cytometry; assay type: functional, cell-based
[13] = Cytotoxicity against human MES-SA cells after 72 hrs by MTT assay; assay type: functional, cell-based; procedure, shortened: as §3
HCT-116 [14] = assay: Cell cycle arrest in human HCT116 cells assessed as accumulation at S phase at 30 uM after 24 hrs by flow cytometry; assay type: functional; procedure, shortened: as §1
HCT-116 [15] = assay: Cytotoxicity against human HCT116 cells after 72 hrs by MTT assay; assay type: functional, cell-based; settings: HCT-116, 72 h; procedure, shortened: as §3
HeLa [16] = assay: Antimitotic activity in human HeLa cells expressing GFP-tubulin assessed as aberration of mitotic spindle at 12 uM after 24 hrs by fluorescence microscopy; assay type: functional; settings: in the assay text read “6 hrs” for “24 hrs”; procedure, shortened: as §2
SW48 [17] = assay: Cell cycle arrest in human SW48 cells assessed as accumulation at S phase at 30 uM after 24 hrs by flow cytometry; assay type: functional; procedure, shortened: as §1
MCF7 = assay: Cytotoxicity against human MCF7 cells after 72 hrs by MTT assay; assay type: functional, cell-based; settings: MCF7, 72 h; procedure, shortened: as §3
SW48 [18] = assay: Cell cycle arrest in human SW48 cells assessed as accumulation at G2/M phase at 30 uM after 24 hrs by flow cytometry; assay type: functional; procedure, shortened: as §1
Bos taurus = organism: Bos taurus; assay: Inhibition of tubulin polymerization in bovine brain relative to baseline; settings: concentration not given here; procedure, shortened: as §4
HeLa [19] = assay: Antimitotic activity in human HeLa cells expressing GFP-tubulin assessed as induction of mitotic deffects at 50 uM by flow cytometry; assay type: functional, cell-based
HeLa [20] = assay: Antimitotic activity in human HeLa cells expressing GFP-tubulin assessed as collapse of spindle microtubule at 12 uM

Row | pIC50 [6] | Compound | Activity (SW480 [1]) [%] | Activity (HeLa [2]) | Activity (SW48 [3]) [%] | pIC50 (CCRF-CEM) | pIC50 (SW48 [4]) | Activity (SW480 [5]) [%] | Activity (HCT-116 [7]) [%] | Activity (HeLa [8]) | Activity (HCT-116 [9]) [%] | Activity (SW480 [10]) [%] | pIC50 (SW480 [11]) | Activity (HeLa [12]) | pIC50 [13] | Activity (HCT-116 [14]) [%] | pIC50 (HCT-116 [15]) | Activity (HeLa [16]) [%] | Activity (SW48 [17]) [%] | pIC50 (MCF7) | Activity (SW48 [18]) [%] | also measured
1 | 5.47 | COc1ccc(CNc2nc(NCc3ccc(OC)cc3)n3nccc3n2)cc1 | 15 | Dose-dependent effect | 16 | 4.89 | 5.28 | 42 | 51 | Active | 19 | 43 | 5.09 | Active | 4.35 | 29 | 5.21 | 100 | 21 | 4.47 | 62 | –
2 | – | COc1ccc(CNc2nc(NCc3ccc(OC)cc3)n3ncc(Br)c3n2)cc1 | 9 | – | 50 | 4.41 | 5.12 | 28 | 55.5 | – | 44 | 62 | 4.58 | – | 4.37 | 0.5 | 4.60 | – | 0.5 | 4.45 | 42.5 | inhibition (Bos taurus): 50%; Activity (HeLa [19]): inactive
3 | 5.44 | COc1ccc(CNc2nc(NCc3ccc(OC)cc3)c3ncn(C(C)C)c3n2)cc1 [MYOSEVERIN] | 3 | Dose-dependent effect | 1 | 5.24 | 5.57 | 84.5 | 88 | Active | 1.8 | 12.5 | 5.32 | Active | 5.07 | 9.5 | 5.48 | 100 | 1 | 4.94 | 98 | Activity (HeLa [20]): Active
4 | 5.44 | COc1ccc(CNc2nc(NCc3ccc(OC)cc3)n3ncc(C(C)C)c3n2)cc1 | 5.9 | Dose-dependent effect | 22.4 | 5.27 | 5.59 | 91.2 | 89.3 | Active | 8 | 3 | 5.26 | Active | 4.64 | 2.8 | 5.34 | 100 | 1.3 | 4.29 | 75.4 | –
